IC50 and Eudismic ratio data for 7 molecules are collected here from ChEMBL document CHEMBL1131474, “Asymmetric synthesis and pharmacology of methylphenidate and its para-substituted derivatives” (J Med Chem, 1998).

Holding throughout (assay type): functional
The species named for experiment [1] is Rattus norvegicus. Nature of the experiment: Ability to inhibit the uptake of norepinephrine [3H]-NE in to rat brain synaptosomes. In outline: (§1)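 Crude S1 synaptosomes from male Sprague–Dawley rat frontal/temporal cortex and striatum (sucrose–Tris–glucose, pH 7.4; 1000g, 15 min, 4 °C). Five drug levels, triplicate, with [3H]DA 25 nM or [3H]l-NE 50 nM final, in pargyline-containing Tris saline buffer. Preincubation 5 min, then 5 min uptake at 37 °C. Filtered, counted by scintillation, 0 °C uptake subtracted. IC50 read from sigmoidal fit.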

Experiment [2] is filed under the species Rattus norvegicus. The experiment can be described thus: Ability to inhibit the uptake of dopamine [3H]DA in to rat brain synaptosomes. The essentials: as §1
Experiment [3] in a line: Eudisimic ratio for DA uptake is the ratio of the IC50 values l-isomer and d-isomer. In outline:
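Eudismic ratio: IC50 of the l-isomer divided by IC50 of the d-isomer for each enantiomeric pair. IC50s came from rat synaptosomal [3H]DA or [3H]l-NE uptake, with five drug concentrations in triplicate and 5 min at 37 °C.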

As usually defined, the IC50 is the midpoint of a concentration-inhibition curve. Read a high IC50 as weaker potency in that assay.

`COC(=O)[C@@H](c1ccccc1)[C@@H]1CCCCN1`: the IC50 was found to be 876 nM in experiment [1] and 1470 nM in experiment [2].
Take `COC(=O)[C@H](c1ccc(OC)cc1)[C@H]1CCCCN1`: the results for the IC50 in experiment [1] and in experiment [2] were 73 nM and 205 nM, respectively. The Eudismic ratio in experiment [3] amounted to 17.5.
For `COC(=O)[C@H](c1ccccc1)[C@H]1CCCCN1` [DEXMETHYLPHENIDATE], the IC50 in experiment [1] is 128 nM; in experiment [2], 171 nM.
Taken in the same sequence, the figures for `COC(=O)[C@H](c1ccc(Br)cc1)[C@H]1CCCCN1` were 9.34 nM and 22.5 nM.
Turning to `COC(=O)[C@@H](c1ccc(OC)cc1)[C@@H]1CCCCN1`, the IC50 in experiment [1] is 1300 nM; in experiment [2], 3590 nM.
Taken in the same sequence, the figures for `COC(=O)[C@@H](c1ccc(Br)cc1)[C@@H]1CCCCN1` were 248 nM and 408 nM.
The matching figures for `COC(=O)C(c1ccccc1)C1CCCCN1` (racemic) [METHYLPHENIDATE]: 171 nM and 438 nM.
